In the library only some 2.2% were active in any assay of this set; here they are far more common.
KLK7 zymogen act = proKLK7 zymogen activators, primary screen, biochemical, fluorescence intensity | purified proKLK7, EDANS-DABCYL substrate fluorescence; 100% is mature enzyme control, 0% vehicle | activation, % at 7 µM | hit rate 0.9% among 370,000 | AID 652039, 2013;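 active = activation above the mean of all tested compounds plus 3 SD, computed per campaign excluding outliers beyond control limits, cut at about 13% in these data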
Tn7 DDE FP = inhibitors of Tn7 peptide binding to fibrin DD(E), primary screen, biochemical, fluorescence polarization, human fibrin, Tn7 probe; Fibrinogen beta chain (Homo sapiens), P02675; FP displacement of FITC-Tn7 peptide from fibrin DD(E); 0% = median of compound wells per plate; inhibition, % at 8.3 µM; hit rate 0.13% among 370,000;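 active = inhibition above the mean of compounds falling within the control limits plus 3 SD of them, cut at about 14% in these data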;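 note: 0% = plate median of compound wells and 100% = 10 µM Aha-Tn7 peptide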
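Assay system: human fibrin DD(E). Input: DD(E) 2 µM final. Medium: Tris buffer with calcium and detergent, pH 7.8. Compound dosing: single point at 8.3 µM. Timing: 10 min plus 3 h, room temperature. Technique: fluorescence polarization of the labelled Tn7 tracer. Read-out: percent inhibition. Replicates: singlicate testing.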
DDE Tn6 FP inh = inhibitors of Tn6 peptide binding to fibrin DD(E), primary screen, biochemical, fluorescence polarization, human fibrin, Tn6 probe; inhibition, % at 8.3 µM; AID 720509, 2013; hit rate 0.21% among 370,000; Fibrin DD(E) TRITC-Tn6 fluorescence polarization displacement;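 active = inhibition above a per-campaign cutoff: mean of compounds within control limits plus 3 SD, cut at about 15% in these data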;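 note: 0% = median of all compound wells on the plate and 100% = blocking peptide control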
MT1-MMP act inh = blockers of MT1-MMP proenzyme processing, primary screen, HT1080 RFP-PRO-GFP cells, GFP/RFP fluorescence; Matrix metalloproteinase-14 (Homo sapiens), P50281; GFP/RFP ratio fluorescence, overnight; percent of plate control window, DMSO zero; GFP/RFP ratio change, % at 20 µM; hit rate 0.061% among 360,000; AID 651647, 2012;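 active = GFP/RFP ratio change of at least 30% with cell ATP level not reduced by more than half and red fluorescence within 50% of control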
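system = RFP-PRO-GFP reporter HT1080 cells | dosing = 20 µM single dose, 1% DMSO | timing = overnight cell settling, then overnight compound exposure, 37 °C, 5% CO2 | read-out basis = GFP/RFP fluorescence ratio | controls = DMSO and RFP-L50D-GFP cell wells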
Neddyl block = inhibitors of cullin neddylation, primary screen, biochemical, TR-FRET, uHTS, NAE and Ubc12; NEDD8-conjugating enzyme Ubc12 (Homo sapiens) + NEDD8-activating enzyme E1 regulatory …; calls only at 25 µM; hit rate 0.58% among 360,000; AID 651699, 2012; in the data active = inhibition above about 36%
SKN-1 inh = suppressors of acrylamide-induced Pgst-4::GFP reporter in worms, primary screen, SKN-1 inhibitor project, whole organism, uHTS, GFP/RFP fluorescence ratio, strain VP596 | inhibition, % at 21.8 µM | C. elegans VP596 Pgst-4::GFP/RFP ratio, 24 h | AID 624304, 2012 | hit rate 0.49% among 360,000;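 active = interference check ratio from 0.5 to 1.5 plus GFP to RFP signal ratio inhibition reaching or exceeding a fixed threshold, cut at about 30% in these data, passing the limit was not always enough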
proKLK7 act conf = proKLK7 zymogen activators, confirmation, biochemical, fluorescence intensity, triplicate; shares compounds with KLK7 zymogen act; purified proKLK7, EDANS-DABCYL substrate fluorescence; scaled: vehicle 0, mature enzyme 100; activation, % at 7 µM; AID 686949, 2013; hit rate 68% among 3,200;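 active = activation, as change over the incubation, above the mean of all tested compounds plus 3 SD, cut at about 13% in these data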
EDANS interfere = EDANS-DABCYL substrate optical interference, artefact control for kallikrein-7 zymogen activator project, biochemical, fluorescence intensity, high throughput | shares compounds with KLK7 zymogen act | no enzyme, 4 h; solvent 0%, active enzyme control 100% | activation, % at 7 µM | hit rate 80% among 3,200;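 active = activation above the all-compound mean plus 3 SD, ignoring values outside control-based bounds, cut at about 4.8% in these data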;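 note: value is the 4 h activation minus the activation read at time zero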
EDANS interf = counter-screen for kallikrein-7 activators: EDANS-DABCYL interference, dose response; shares compounds with KLK7 zymogen act; EDANS-DABCYL peptide fluorescence interference, no enzyme; EC50, µM; hit rate 20% among 250; AID 720493;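 active = compounds that raise the fluorescence signal in this interference counterscreen, with EC50 at or below 10 µM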;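 note: intact quenched peptide substrate alone read at 355 nm excitation and 520 nm emission; signal is fluorescence gain from T0 to T4 after four hours at room temperature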
An asterisk follows results filed as active; i = inactive; . = not tested or not shown.

SMILES	KLK7 zymogen act	Tn7 DDE FP	DDE Tn6 FP inh	MT1-MMP act inh	Neddyl block	SKN-1 inh	proKLK7 act conf	EDANS interfere	others
Cc1csc2nc(CNS(=O)(=O)c3ccc4c(c3)OCCO4)cn12	0	-2	13	1	i	-15	.	.
COc1cccc(Oc2c(C)oc3c(CN4CCCC4)c(O)ccc3c2=O)c1	75*	-5	1	-4	.	-11	74*	78*
NC(=O)c1sc2nc(N3CCOCC3)c3c(c2c1N)CCCC3	21*	-3	-11	3	i	12	-1	0
CCOC(=O)[C@]12CCCC=C1N(CCC1=CCCCC1)C(=O)[C@H](CC(=O)NCCC(C)C)C2	0	0	-1	-14	i	-2	.	.
COc1ccc(N=c2oc3cc(O)ccc3cc2C(=O)NCC2CCCO2)c(OC)c1 (stereo not drawn)	20*	-1	5	.	.	-37	13*	17*
Cc1ccc(-c2nnn(CCC(=O)Nc3ccc4c(c3)OCO4)n2)cc1	0	-4	-1	-4	i	5	.	.
Cc1oc2c(CN3CCCCC3)c(O)ccc2c(=O)c1-c1ccc(Br)cc1	25*	-6	5	-2	.	27	21*	17*	EDANS interf=>70
COc1cc2ccccc2cc1C(=O)N/N=C/c1cccnc1	-1	-7	5	0	i	15	.	.
Cc1cc(=O)oc2c3c(cc(OCC(=O)NCc4ccncc4)c12)OC(C)(C)CC3	23*	-6	-8	-1	.	10	37*	0	EDANS interf=>70
CCOC(=O)C1=C(C)OC(N)=C(C#N)C1c1cc2c(cc1[N+](=O)[O-])OCO2 (stereo not drawn)	29*	-3	-4	2	.	12	15*	15*
Cc1cc(NCc2ccco2)nc2cc(O)ccc12	19*	3	1	0	.	-7	72*	66*
CCOC(=O)COc1ccc2nsnc2c1Cl	38*	0	-3	1	.	0	37*	41*
CS(=O)(=O)Nc1ccc(-c2cccc3nccn23)cc1	-41	4	5	2	.	16	.	.
CC1CCCCN1C(=O)CSc1nc2ccccc2[nH]1 (stereo not drawn)	0	3	0	-1	i	2	.	.
CC1(C)Cc2c(C#N)c(NCc3ccco3)nc(-c3ccco3)c2CO1	1	-5	4	-3	i	-9	.	.
O=c1oc(-c2ccccc2[N+](=O)[O-])nc2ccccc12	0	-9	-8	0	i	6	.	.
CCOC(=O)c1c(SCC(=O)Nc2nccs2)nc(C)c(C)c1C	79*	-2	-3	0	i	13	61*	58*
CCc1cc2c(CN3CCN(CC)CC3)cc(=O)oc2cc1O	71*	-2	-9	4	.	-6	73*	75*
COc1ccc2c(c1)c1ncn(CC3CCCO3)c(=O)c1n2C (stereo not drawn)	13*	-2	-3	3	.	10	3	4
O=C1CN(C(=O)NCC(=O)N[C@@H](Cc2ccccc2)C(=O)O)c2ccccc2N1	0	1	1	-2	i	3	.	.

Screens deposited in PubChem by several laboratories.
